Columns and labels:
[1] = target: T1, Peroxisome proliferator-activated receptor alpha (Homo sapiens, UniProt Q07869); test: Inhibition of human Peroxisome proliferator activated receptor alpha binding
T1 sequence (Q07869 whole entry): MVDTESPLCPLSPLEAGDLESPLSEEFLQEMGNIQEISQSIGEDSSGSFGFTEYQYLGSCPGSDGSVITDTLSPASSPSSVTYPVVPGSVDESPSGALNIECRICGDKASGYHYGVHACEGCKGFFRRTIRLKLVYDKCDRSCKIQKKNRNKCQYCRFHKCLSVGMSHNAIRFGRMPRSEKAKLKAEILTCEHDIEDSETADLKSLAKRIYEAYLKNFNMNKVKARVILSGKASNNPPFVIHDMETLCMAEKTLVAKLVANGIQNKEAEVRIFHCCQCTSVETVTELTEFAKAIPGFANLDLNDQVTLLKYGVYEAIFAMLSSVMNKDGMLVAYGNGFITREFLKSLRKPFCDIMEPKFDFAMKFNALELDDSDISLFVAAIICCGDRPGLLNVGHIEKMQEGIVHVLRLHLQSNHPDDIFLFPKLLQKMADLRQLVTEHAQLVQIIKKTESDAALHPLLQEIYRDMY

[2] = target: T2, Peroxisome proliferator-activated receptor gamma (Homo sapiens, UniProt P37231); test: Inhibition of human Peroxisome proliferator activated receptor gamma binding
T2 sequence (P37231 whole entry): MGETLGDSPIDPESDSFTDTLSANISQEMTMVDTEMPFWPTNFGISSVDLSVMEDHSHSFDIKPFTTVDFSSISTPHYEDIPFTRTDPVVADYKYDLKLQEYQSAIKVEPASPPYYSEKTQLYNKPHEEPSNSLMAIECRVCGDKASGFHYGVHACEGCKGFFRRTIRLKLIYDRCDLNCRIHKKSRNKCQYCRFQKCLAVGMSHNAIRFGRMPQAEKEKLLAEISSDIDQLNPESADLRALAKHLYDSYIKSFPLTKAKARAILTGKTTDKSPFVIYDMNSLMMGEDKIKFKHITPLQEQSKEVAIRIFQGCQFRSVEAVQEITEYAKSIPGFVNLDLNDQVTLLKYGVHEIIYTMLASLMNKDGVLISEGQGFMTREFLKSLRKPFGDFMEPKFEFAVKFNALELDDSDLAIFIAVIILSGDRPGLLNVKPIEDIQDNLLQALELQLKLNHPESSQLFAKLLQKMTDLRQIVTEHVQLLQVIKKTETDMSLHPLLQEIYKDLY

[3] = target: T2, Peroxisome proliferator-activated receptor gamma; test: Maximal effect against human Peroxisome proliferator activated receptor gamma in Gal4 transactivation assay
Procedure, shortened: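 Chimeric GAL4-hPPARγ transactivation assay in transiently transfected COS-1 cells. The response is given as percent at 3 µM, the mean of n = 3.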

[4] = target: T1, Peroxisome proliferator-activated receptor alpha; test: Effective concentration against human Peroxisome proliferator activated receptor alpha in Gal4 transactivation assay
[5] = target: T1, Peroxisome proliferator-activated receptor alpha; test: Effective concentration against human Peroxisome proliferator activated receptor alpha in Gal4 transactivation assay; Not active at 3 uM
Procedure, shortened: (§1)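 Chimeric GAL4-hPPARα or GAL4-hPPARγ transactivation assay in transiently transfected COS-1 cells. Compounds were titrated up to 3 µM, the highest concentration tested. […] "Not active" means no activity at 3 µM.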

[6] = target: T2, Peroxisome proliferator-activated receptor gamma; test: Effective concentration against human Peroxisome proliferator activated receptor gamma in Gal4 transactivation assay; Not active at 3 uM; procedure, shortened: as §1
[7] = target: T2, Peroxisome proliferator-activated receptor gamma; test: Effective concentration against human Peroxisome proliferator activated receptor gamma in Gal4 transactivation assay
[8] = target: T3, Peroxisome proliferator-activated receptor alpha (Mus musculus, UniProt P23204); test: Agonist activity against mouse Peroxisome proliferator activated receptor alpha; assay type: functional
T3 sequence (P23204 whole entry): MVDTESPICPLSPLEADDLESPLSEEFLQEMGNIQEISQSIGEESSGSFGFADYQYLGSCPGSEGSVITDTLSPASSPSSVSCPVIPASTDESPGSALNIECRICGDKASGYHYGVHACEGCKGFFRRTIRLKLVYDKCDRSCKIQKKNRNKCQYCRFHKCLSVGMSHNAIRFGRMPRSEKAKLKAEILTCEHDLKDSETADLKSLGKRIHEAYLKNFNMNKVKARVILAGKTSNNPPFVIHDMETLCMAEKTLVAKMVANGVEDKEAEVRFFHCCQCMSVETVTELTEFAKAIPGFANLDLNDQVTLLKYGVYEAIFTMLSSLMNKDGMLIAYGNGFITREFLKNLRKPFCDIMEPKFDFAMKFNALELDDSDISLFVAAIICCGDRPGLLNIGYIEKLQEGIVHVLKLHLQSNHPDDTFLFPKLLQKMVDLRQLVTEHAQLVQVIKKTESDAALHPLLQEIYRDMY
Procedure, shortened: (§2)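 Chimeric GAL4 fusions carrying the PPARα receptor from dog, hamster or mouse, constructed like the human transactivation assay. Run in transiently transfected COS-1 cells, with agonist activity read as EC50.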

[9] = target: T4, Peroxisome proliferator-activated receptor alpha (Canis lupus familiaris, UniProt Q95N78); test: Agonist activity against dog Peroxisome proliferator activated receptor alpha; assay type: functional; procedure, shortened: as §2
T4 sequence (Q95N78 whole entry): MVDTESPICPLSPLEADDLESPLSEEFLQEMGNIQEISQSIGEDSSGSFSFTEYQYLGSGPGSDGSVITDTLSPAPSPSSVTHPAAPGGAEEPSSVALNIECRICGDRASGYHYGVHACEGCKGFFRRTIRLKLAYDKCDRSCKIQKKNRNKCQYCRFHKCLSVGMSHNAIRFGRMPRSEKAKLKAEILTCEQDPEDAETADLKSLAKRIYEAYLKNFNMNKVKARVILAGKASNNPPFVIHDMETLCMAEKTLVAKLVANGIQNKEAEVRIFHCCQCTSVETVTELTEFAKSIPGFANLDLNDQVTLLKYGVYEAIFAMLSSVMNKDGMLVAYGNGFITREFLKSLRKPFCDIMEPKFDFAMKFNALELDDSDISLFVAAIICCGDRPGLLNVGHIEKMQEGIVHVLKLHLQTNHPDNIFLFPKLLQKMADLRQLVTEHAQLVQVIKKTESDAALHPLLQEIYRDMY

Row | IC50 [1] [nM] | IC50 [2] [nM] | Emax [3] [%] | EC50 [4] [nM] | EC50 [5] | EC50 [6] | EC50 [7] [nM] | EC50 [8] [nM] | EC50 [9] [nM] | Compound
1 | 1030 | > 10000 | 21 | 620 | – | – | – | – | – | CCCc1cc2c(C(F)(F)F)noc2c(CCC)c1OC(C)C(=O)O (configuration not stated)
2 | > 10000 | > 10000 | – | – | Not Active | Not Active | – | – | – | CCCc1c(OC(C)(C)C(=O)O)ccc2c(C(F)(F)F)noc12
3 | 1510 | 1620 | – | 60 | – | – | 1100 | – | – | CCCc1cc2c(OC)noc2c(CCC)c1OC(C)(C)C(=O)O
4 | 35000 | – | – | 15000 | – | – | – | – | – | CC(C)(Oc1ccc(C(=O)c2ccc(Cl)cc2)cc1)C(=O)O [FENOFIBRIC ACID]
5 | > 50000 | > 15000 | – | – | Not Active | Not Active | – | – | – | CCCc1cc2c(C(F)(F)F)noc2c(CCC)c1OCC(C)(C)C(=O)O
6 | 480 | 1220 | – | 10 | – | – | 1300 | – | – | CCCc1cc(C(=O)CC)cc(CCC)c1OC(C)(C)C(=O)O
7 | 100 | > 15000 | 26 | 750 | – | – | – | – | – | CCCc1cc2c(C(F)(F)F)noc2c(CCC)c1OC(C)(CC)C(=O)O (configuration not stated)
8 | 230 | 1580 | 25 | 300 | – | – | – | 180 | 550 | CCCc1cc2c(C(F)(F)F)noc2c(CCC)c1OC(C)(C)C(=O)O

Source: ChEMBL document CHEMBL1143558, “Discovery of a novel series of peroxisome proliferator-activated receptor alpha/gamma dual agonists for the treatment of type 2 diabetes and dyslipidemia” (J Med Chem, 2005)
